CHRM5 agonist: agonists of human muscarinic M5 receptor (CHRM5); CHO-K1 hM5 cells, Fluo-8 calcium fluorescence; 0% DMSO wells, 100% maximal acetylcholine response; 360,000 compounds, 0.19% hits; activation, % at 3 µM; P08912; AID 624037;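 active means activation above the run's mean over test compounds plus 3 SD, cut at about 23% in these data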;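 further: signal is peak over basal fluorescence ratio across the kinetic read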
Target sequence (P08912 whole entry, looked up): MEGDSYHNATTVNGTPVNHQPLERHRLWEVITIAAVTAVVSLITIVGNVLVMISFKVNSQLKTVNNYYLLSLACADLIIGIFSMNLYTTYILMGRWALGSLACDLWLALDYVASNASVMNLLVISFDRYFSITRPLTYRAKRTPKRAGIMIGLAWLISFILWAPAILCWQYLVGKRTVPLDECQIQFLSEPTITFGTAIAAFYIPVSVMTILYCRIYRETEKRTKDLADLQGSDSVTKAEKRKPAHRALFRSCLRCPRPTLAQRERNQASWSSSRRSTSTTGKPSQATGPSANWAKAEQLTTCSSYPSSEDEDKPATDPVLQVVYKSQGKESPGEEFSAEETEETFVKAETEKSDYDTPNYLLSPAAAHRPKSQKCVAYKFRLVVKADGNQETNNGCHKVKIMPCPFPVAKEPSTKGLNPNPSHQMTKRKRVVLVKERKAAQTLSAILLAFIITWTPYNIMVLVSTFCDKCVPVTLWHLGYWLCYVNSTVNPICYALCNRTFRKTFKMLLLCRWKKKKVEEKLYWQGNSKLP
M4 ag: agonists of human muscarinic M4 receptor (CHRM4). P08173. CHO-K1 hM4/Gqi5, Fluo-8 calcium fluorescence; vehicle 0%, full acetylcholine response 100%. activation, % at 3 µM. 360,000 compounds, 0.14% hits. AID 624127;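 active means activation above the run mean over all test wells plus 3 SD, cut at about 32% in these data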;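 further: peak over basal fluorescence ratio per well then scaled between controls; 0% = DMSO wells and 100% = acetylcholine at EC100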
M4 antag: CHRM4 antagonism in calcium assay; 360,000 compounds, 0.73% hits; CHO-hM4 cells, ACh EC80, Fluo-8 calcium fluorescence; AID 624125; P08173; inhibition, % at 3 µM;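 active means inhibition above its plate's cutoff, the mean inhibition of sample wells plus 3 SD, cut at about 27% in these data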;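 further: 0% = acetylcholine EC80 with DMSO and 100% = DMSO without agonist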
M4 PAM: potentiates acetylcholine response at human M4 receptor; activation, % at 3 µM; 360,000 compounds, 0.4% hits; CHO-K1 hM4/Gqi5, Fluo-8 calcium fluorescence, ACh EC20; 0% = ACh EC20, 100% = maximal ACh; AID 624126;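 active means activation above its plate's cutoff, the mean activation of sample wells plus 3 SD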
CHRM5 PAM: potentiates acetylcholine response at human M5 receptor; P08912; CHO-K1 hM5, Fluo-8 calcium, ACh EC20 PAM; 0% = ACh EC20, 100% = ACh EC100; activation, % at 3 µM; 360,000 compounds, 0.3% hits; AID 624038;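 active means activation above the run cutoff, the mean activation of all test compounds plus 3 SD, cut at about 18% in these data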
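Assay system: CHO-K1 hM5 cells / Incubation: Fluo-8 loading 80 min at 37 °C plus 30 min room temperature / Technique: Fluo-8 calcium dye fluorescence, kinetic read / Repeats: single replicate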
M5 antag: blocks acetylcholine activation of human M5 receptor; AID 624040; 360,000 compounds, 0.59% hits; P08912; CHO-hM5 cells, Fluo-8 calcium fluorescence, ACh EC80; inhibition, % at 3 µM;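 active means inhibition above a per-plate cutoff, the mean of that plate's test compounds plus 3 SD, cut at about 27% in these data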;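 further: 0% = acetylcholine EC80 with DMSO and 100% = DMSO without agonist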
An asterisk follows results filed as active. An excerpt weighted towards active compounds, which were near 1.9% of everything screened.

SMILES	CHRM5 agonist	M4 ag	M4 antag	M4 PAM	CHRM5 PAM	M5 antag
COc1ccccc1CNc1nc(NCc2ccccc2OC)c2sccc2n1	3.2	12.4	10.5	-9.7	-13.9	25.4
CCCCCCCCCCCCCCCC[n+]1ccc(C(N)=O)cc1	-2.7	0.7	11.8	-20.9	-12.7	14.3
Cn1c(=O)c2[nH]c(-c3ccc(S(=O)(=O)O)cc3)nc2n(C)c1=O	67.9*	0.8	-0.8	-4.1	-20.1	-0.8
Oc1ccc(Cl)cc1Cc1cc(Cl)ccc1O	4.7	25.6	27.3*	-14.8	-13.5	11.0
CS(=O)(=O)N(CC(=O)Nc1ccccc1C(=O)NCCc1ccccc1)c1ccc2c(c1)OCCO2	3.7	0.7	41.3*	-14.1	-8.5	-3.1
CC(C)c1ccc(-n2c(-c3ccccc3)c[n+]3c2CCc2ccccc2-3)cc1	-7.6	7.5	28.9*	-20.3	-13.5	28.9*
O=C1CC(c2ccccc2)Sc2ccccc2N1 (stereo not drawn)	-0.2	-0.4	1.9	-2.1	7.2	-6.3
CCCCCCCCN1C(=O)[C@H](CC(=O)NCCCOC)C[C@@]2(C(=O)OCC)CCCC=C12	-1.2	-0.9	-18.3	14.4	-7.4	-0.8
COc1ccc(-c2nn(-c3ccccc3)cc2C(=O)O)cc1	2.5	1.4	-2.5	4.0	0.0	-0.4
CCn1c(=O)c2cc(C(=O)NCCN3CCOCC3)sc2c2ccccc21	0.0	3.3	75.5*	-16.7	-12.6	7.3
CCOC(=O)c1ccc(NS(=O)(=O)c2ccc(SC)cc2)cc1	1.6	6.4	-8.3	-5.2	-11.0	3.5
Cc1ccc(NS(=O)(=O)c2ccc(OCC(=O)Nc3cccc([N+](=O)[O-])c3)c(C)c2)cc1	-5.3	4.1	29.9*	-27.7	-7.8	8.8
CCC[C@@H](CN1CCC[C@H]1CN1C(N)=NC[C@@H]1Cc1ccccc1)N1C[C@@H]([C@H](C)CC)N(CCCC2CCCC2)C1=N	-11.2	8.1	41.5*	-15.8	-39.6	13.0
Fc1cccc(Cc2noc(CN3CCCN(C4Cc5ccccc5C4)CC3)n2)c1	-11.8	1.8	54.1*	-21.7	-20.1	2.4
CCOc1ccccc1NC(=O)C(OC(=O)c1ccc(CC)cc1)c1ccccc1 (stereo not drawn)	-2.9	-0.1	-23.7	5.7	-1.7	1.1
O=C(NC(=S)NNC(=O)c1cccs1)c1ccccc1	-3.4	0.9	12.4	-1.6	-10.5	27.2*
CC(C)(CO)NS(=O)(=O)c1ccc2c(c1)C(=NO)c1cc(S(=O)(=O)NC(C)(C)CO)ccc1-2	0.4	0.9	-3.1	21.0*	11.0	-7.6
Cn1c(=O)c(NCCO)c2c3c(cccc31)C(=O)c1ccccc1-2	32.4*	39.2*	13.3	-8.9	-8.2	13.4
CCNC1=C(Cl)C(=O)c2ccccc2C1=O	-5.0	-0.7	12.1	-0.2	-7.9	-0.6
Cc1ccccc1NS(=O)(=O)c1ccc(NC(=O)c2ccco2)cc1	-1.9	4.5	-8.8	-3.0	28.1*	-14.4
CSc1nnc(-c2cccc(C)c2)n1N	0.0	0.7	3.0	32.1*	6.9	-1.2
CCC1CCCCN1CCCNC(=O)C1CCCN(c2nn3c(=O)cc(C)nc3s2)C1 (stereo not drawn)	-8.7	1.0	1.4	-5.0	-2.1	-10.7
C=C(C)CSc1nncn1/N=C/c1ccc(OC)cc1	7.1	2.0	5.9	30.4*	1.5	-7.8
CCN1CCN(C(=O)c2ccc(Cl)c(S(=O)(=O)N(C)c3ccccc3)c2)CC1	0.3	2.8	-1.4	20.0*	5.2	-1.9
O=C(Nc1ccon1)c1ccc(OC2CCCC2)cc1	-0.2	1.2	38.2*	-10.7	-9.0	9.6
SMILES	CHRM5 agonist	M4 ag	M4 antag	M4 PAM	CHRM5 PAM	M5 antag
CCOc1ccc(NCc2cccn2-c2nnc(N3CCC(C(=O)NCCCN4CC(C)CC(C)C4)CC3)s2)cc1 (stereo not drawn)	-8.3	3.6	33.5*	-12.9	-10.7	-11.4
CC1CN(C(=O)N(C)C)CCN1C(=O)N(C)C (stereo not drawn)	-2.1	0.4	30.9*	13.1	-4.2	6.8
Cc1ccccc1C(=O)NC1CC2CCCC(C1)N2CC(C)C (stereo not drawn)	-0.5	-0.6	27.4*	-11.0	-8.8	7.5
Cn1c(=O)c2c(nc(N3CCCCC3)n2CCSc2nc3ccccc3s2)n(C)c1=O	0.4	0.7	6.3	37.5*	0.0	-4.8
Brc1ccc(CN2CCCCCC2)cc1	-11.7	0.8	1.0	3.9	3.8	6.4
CCCCCCN1C[C@H](n2cc(C3CC3)nn2)[C@@H](O)C[C@@H]1c1ccc(C)cc1	-1.8	-0.3	-4.0	-0.1	2.2	-4.7
CC(Oc1ccccc1)c1nnc(SCC(=O)NC2CC2)n1C (stereo not drawn)	-3.6	1.6	1.0	20.4*	-7.1	3.1
O=C(N/N=C/c1cccc2ccccc12)C(=O)N1CCCC1	0.9	-1.8	-12.5	-7.5	18.2*	-0.3
CCOc1ccccc1N(CC(=O)NCCSc1ccccn1)S(=O)(=O)c1ccccc1	0.6	32.5*	10.6	13.2	9.8	26.4
Cc1ccc(NC2CCCN(C(=O)C3CCCCC3)C2)cc1C (stereo not drawn)	2.7	-0.2	5.6	-2.3	21.4*	-14.3
CCn1c(=NC(=O)CSC(C)=O)sc2ccccc21	-5.3	2.8	-8.7	18.6	-9.6	1.1
CC(=O)c1cccc(S(=O)(=O)N2CCC(C(=O)O)CC2)c1	0.8	0.7	-5.6	-9.2	5.1	-7.8
CC(C)N1CCC(NC(=O)NC2CCCCC2)CC1	-3.5	0.7	-3.8	-3.8	2.2	-2.9
Cc1cccc(C(=O)NC(=S)NNC(=O)c2cccs2)c1	5.7	5.5	15.0	-8.0	-7.7	11.3
O/C(=C\c1nc2ccccc2[nH]1)c1cccs1	1.1	3.5	-4.2	5.5	3.0	4.4
C(#Cc1ccccc1)C[N+]1(CC#Cc2ccccc2)CCCCC1	-11.5	0.8	32.6*	-17.2	-15.7	42.8*
CSCCC(NC(=O)c1ccco1)C(=O)N(C)CC(=O)Nc1c(Cl)cccc1Cl (stereo not drawn)	3.6	2.0	0.5	15.0	13.1	-3.2
Cc1ccccc1NC1=NS(=O)(=O)c2ccccc21	-1.3	0.3	-10.1	1.7	0.6	-3.8
OC1CCCN(Cc2ccccc2)C1 (stereo not drawn)	-1.6	0.2	-2.8	6.2	-3.5	-1.5
